The record followed here is paper PMC4002122 (Chemical Research in Toxicology, 2014).

Type in all cases: in vitro ADME
Data set [1] concerns the target T1, UGT1A9 (Homo sapiens, UniProt O60656).
T1 sequence (O60656 26-530): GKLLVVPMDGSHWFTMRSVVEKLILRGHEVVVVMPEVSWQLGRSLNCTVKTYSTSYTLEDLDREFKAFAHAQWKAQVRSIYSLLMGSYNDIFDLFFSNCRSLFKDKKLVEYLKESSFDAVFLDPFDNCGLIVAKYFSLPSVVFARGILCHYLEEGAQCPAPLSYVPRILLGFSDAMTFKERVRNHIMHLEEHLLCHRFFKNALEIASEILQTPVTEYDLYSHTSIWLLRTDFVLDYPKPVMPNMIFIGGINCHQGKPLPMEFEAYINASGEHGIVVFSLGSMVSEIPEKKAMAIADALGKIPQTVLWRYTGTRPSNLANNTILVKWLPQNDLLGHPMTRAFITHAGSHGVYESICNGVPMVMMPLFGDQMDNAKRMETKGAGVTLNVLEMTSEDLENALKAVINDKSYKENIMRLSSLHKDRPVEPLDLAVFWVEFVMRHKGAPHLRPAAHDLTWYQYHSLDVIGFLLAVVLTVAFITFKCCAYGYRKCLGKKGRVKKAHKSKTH
The data set can be described thus: Screening of recombinant UGT1A9 for glucuronidation activity. To be noted: 250 μM substrate, 5 μg protein, 60 min, 37 °C. Put shortly: (§1)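 UGT1A1, 1A3, 1A4 and 1A6–1A10 were His-tagged and expressed in baculovirus-infected Sf9 cells; UGT2B4, 2B7, 2B15 and 2B17 were commercial membranes run per supplier protocol. 5 μg membrane protein with 250 μM substrate, 2 mM UDP-GlcUA, Tris–HCl pH 7.4, MgCl2, saccharolactone, 2% DMSO; 37 °C, 60 min; no-substrate controls. Products measured by HPLC-UV/vis; β-glucuronidase hydrolysis separated O- from carboxyl glucuronides.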

The target of a further data set is T2, UGT1A6 (Homo sapiens, UniProt P19224).
T2 sequence (P19224 27-532): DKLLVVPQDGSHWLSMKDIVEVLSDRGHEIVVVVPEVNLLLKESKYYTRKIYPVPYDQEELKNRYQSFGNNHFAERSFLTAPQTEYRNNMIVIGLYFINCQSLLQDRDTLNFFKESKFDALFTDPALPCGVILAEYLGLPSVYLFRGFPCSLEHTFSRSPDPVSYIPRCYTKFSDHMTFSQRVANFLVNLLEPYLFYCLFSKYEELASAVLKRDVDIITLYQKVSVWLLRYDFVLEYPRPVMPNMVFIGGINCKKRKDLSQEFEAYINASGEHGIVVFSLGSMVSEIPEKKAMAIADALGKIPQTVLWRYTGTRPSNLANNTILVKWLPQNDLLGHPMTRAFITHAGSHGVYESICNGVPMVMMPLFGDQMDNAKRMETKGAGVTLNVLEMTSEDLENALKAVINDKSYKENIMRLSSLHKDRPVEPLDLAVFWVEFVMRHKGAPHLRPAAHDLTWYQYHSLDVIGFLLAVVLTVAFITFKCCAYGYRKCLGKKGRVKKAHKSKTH
The data set can be described thus: Screening of recombinant UGT1A6 for glucuronidation activity. To be noted: 250 μM substrate, 5 μg protein, 60 min, 37 °C. Put shortly: as §1

In the next data set the target is T3, UGT1A1 (Homo sapiens, UniProt P22309).
T3 sequence (P22309 26-533): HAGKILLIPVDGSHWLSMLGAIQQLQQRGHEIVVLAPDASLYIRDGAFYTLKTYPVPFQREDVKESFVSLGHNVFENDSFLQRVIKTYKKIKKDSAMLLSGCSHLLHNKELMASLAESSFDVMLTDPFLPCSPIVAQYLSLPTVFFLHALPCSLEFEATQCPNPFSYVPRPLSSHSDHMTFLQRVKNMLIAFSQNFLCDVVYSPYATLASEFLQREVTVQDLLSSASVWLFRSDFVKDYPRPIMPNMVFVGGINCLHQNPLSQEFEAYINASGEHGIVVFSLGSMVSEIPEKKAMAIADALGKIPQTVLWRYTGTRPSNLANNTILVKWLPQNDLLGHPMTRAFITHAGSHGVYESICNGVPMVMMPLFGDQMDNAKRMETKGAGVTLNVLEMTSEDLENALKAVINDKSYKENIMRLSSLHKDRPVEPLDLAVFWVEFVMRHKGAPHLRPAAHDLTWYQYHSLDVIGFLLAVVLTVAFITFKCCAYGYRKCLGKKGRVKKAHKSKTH
Put plainly: Screening of recombinant UGT1A1 for glucuronidation activity. As to conditions: 250 μM substrate, 5 μg protein, 60 min, 37 °C. The essentials:
as §1

Data set [2] deals with T1, UGT1A9. The data set can be described thus: Steady state kinetics of glucuronidation by recombinant UGT1A9.
In a further data set the target is T4, UGT1A7 (Homo sapiens, UniProt Q9HAW7).
T4 sequence (Q9HAW7 26-530): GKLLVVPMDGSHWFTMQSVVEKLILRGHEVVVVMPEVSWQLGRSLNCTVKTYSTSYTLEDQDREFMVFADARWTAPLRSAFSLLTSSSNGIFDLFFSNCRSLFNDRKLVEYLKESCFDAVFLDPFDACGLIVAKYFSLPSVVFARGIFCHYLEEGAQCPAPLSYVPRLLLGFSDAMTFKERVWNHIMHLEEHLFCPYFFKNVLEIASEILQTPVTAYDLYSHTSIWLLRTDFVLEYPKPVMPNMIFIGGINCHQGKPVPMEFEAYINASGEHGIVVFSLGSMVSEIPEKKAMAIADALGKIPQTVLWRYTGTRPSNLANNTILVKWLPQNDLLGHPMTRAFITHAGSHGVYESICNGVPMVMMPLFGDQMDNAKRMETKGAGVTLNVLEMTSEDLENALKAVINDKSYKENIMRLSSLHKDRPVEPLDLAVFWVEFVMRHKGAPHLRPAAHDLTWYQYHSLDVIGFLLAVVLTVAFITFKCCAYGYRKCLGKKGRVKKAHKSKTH
Put plainly: Steady state kinetics of glucuronidation by recombinant UGT1A7.

Data set [3] in a line: Glucuronidation by human intestinal microsomes. To be noted: 0.25 mM substrate, 60 min. The essentials:
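Microsomes from individual human livers (10 donors), a pooled liver sample and hepatosomes, or from intestines (13 donors). Substrate dried from ethanol, redissolved in DMSO and sonicated. Incubated 37 °C, 60 min; ethanol stop, centrifuged. Glucuronides measured by reversed-phase HPLC-UV; nmol/mg/min, median and range.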

Where “and” joins values, the source holds several entries; their conditions need not be identical. Equal values may be shown once.

`COc1cc(/C=C/c2cc([N+](=O)[O-])c(O)c([N+](=O)[O-])c2)cc(OC)c1` [DNR-1, (E)-4-(3,5-dimethoxystyryl)-2,6-dinitrophenol]: the “glucuronidation activity (glucuronide formed)” value at UGT1A9 [1], on UGT1A6 and on UGT1A1 was “No activity” throughout.

As for `COc1ccc(/C=C(/C(=O)O)c2cc(OC)c(OC)c(OC)c2)cc1O` [NI-12a, (E)-3-(3-hydroxy-4-methoxyphenyl)-2-(3,4,5-trimethoxyphenyl)acrylic acid], the “glucuronidation activity (glucuronide formed)” value on UGT1A9 [1] is recorded as “only the hydroxyl metabolite”; at UGT1A6, “not active”; at UGT1A1 it was “only the carboxyl metabolite”. Besides, the NI-12a-COO-gluc formation entry on UGT1A9 [2] (COO-glucuronide) and at UGT1A7 (COO-glucuronide) was “not produced” in each case. The Vmax was 8.3 nm/mg protein/min on UGT1A9 [2] (NI-12a glucuronidation); 8.3 nmol/mg/min and 8.3 ± 0.52 nmol/mg/min on UGT1A9 [2] (NI-12a-O-gluc formation). Also, the “catalytic efficiency, ratio Vmax/Km” value on UGT1A9 [2] (NI-12a glucuronidation) came out at 35 µL/min/mg. The kinetic model entry is “Michaelis–Menten and M–M” at UGT1A9 [2] (NI-12a-O-gluc formation); “uncompetitive substrate inhibition and USI” at UGT1A7 (NI-12a-O-gluc formation). Also, the Ks at UGT1A7 (NI-12a-O-gluc formation, USI model) is 242 ± 133 µM. In data set [3] (donors HI27, HI28, HI29, and HI54), the glucuronidation activity entry was “failed to display glucuronidation activity”. In addition, the metabolites produced entry in data set [3] (donors HI34, HI36, HI40, and HI41) is “only one (the hydroxyl) metabolite”; in data set [3] (remaining donors with activity), “two (hydroxyl and carboxyl) metabolites”.

For orientation: Km means the concentration of substrate that gives half-maximal velocity. `COc1ccc(C=Cc2cc(OC)cc(OC)c2/C=N/O)cc1` [NI-ST-05, (E)-2,4-dimethoxy-6-(4-methoxystyryl)benzaldehyde oxime]: the “glucuronidation activity (glucuronide formed)” value is “catalyzed the formation of the C=N–O-glucuronide” at UGT1A9 [1], “inactive” on UGT1A6 and “catalyzed the formation of the C=N–O-glucuronide” on UGT1A1. For the same molecule, the kinetic model result on UGT1A9 [2] (NI-ST-05–N–O-gluc formation) is given as “did not fit any of the kinetic models tested”. Moreover, the Km at 60 min on UGT1A9 [2] (human, pH 7.4) is less than 5 µM. Moreover, the “NI-ST-05–N–O-gluc formation” value at UGT1A7 (N–O-glucuronide) is listed as “not produced”. Moreover, the metabolites produced result in data set [3] (all other donors (than HI27, HI29, HI30)) is “one metabolite”. Besides, the glucuronidation activity entry in data set [3] (donors HI27, HI29, and HI30) was “failed to display glucuronidation activity”.
